Test results reported in ChEMBL document CHEMBL1123282, “Antiinflammatory activity of substituted 6-hydroxypyrimido[2,1-f]purine-2,4,8(1H,3H,9H)-triones. Atypical nonsteroidal antiinflammatory agents” (J Med Chem, 1986).
Values joined by “and” are separate entries in the source; they are usually repeats but may differ in a detail not shown here. Identical values can stand only once. Values belong to the compound of their own block, whether it stands above or below them.

Experiments:
[1] = test system: Rattus norvegicus; experiment: Compound was tested in vivo for antiinflammatory activity against rats by RPAR(reverse passive Arthus reaction) synovitis method ata dose of 50 mg/kg, po; assay type: functional
In short: (§1)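 Lewis rats, oral drug or placebo 1 h before iv BSA (2.28 mg in saline), then intraarticular rabbit anti-BSA (0.54 mg) into one knee and saline into the other, under light anesthesia. Second oral dose at 3 h; the total of both doses is the calculated dose. About 17 h after induction, subpatellar tissue with synovium is excised and weighed. Response is antibody-minus-saline knee weight, tested by analysis of variance.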

[2] = test system: Rattus norvegicus; experiment: Antiinflammatory activity against collagen II arthritis in rats, activity % inhibition in noninjected paw edema; assay type: functional
In short: (§2)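 Rats immunised with bovine articular-cartilage type II collagen (dissolved in 0.01 M AcOH for 24 h at 4 °C, dialysed against saline) mixed in equal volume with incomplete Freund's adjuvant. Paws were examined weekly for 7 weeks. An animal counted as arthritic at Δ paw volume ≥8.0 (injected paw) or ≥4.0 (noninjected paw). Bone lesions were scored on lateral-projection foot radiographs. 16 rats/group.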

[3] = test system: Rattus norvegicus; experiment: Antiinflammatory activity on the development of collagen II arthritis in rats, measured based on animals positive for arthritis by the presence of paw edema; assay type: functional; in short: as §2
[4] = test system: Rattus norvegicus; experiment: Antiinflammatory activity against collagen II arthritis in rats, activity% inhibition in injected paw edema; assay type: functional; in short: as §2
[5] = test system: Rattus norvegicus; experiment: Compound was tested in vivo for antiinflammatory activity against chronic adjuvant arthritic rat by prophylactic inhibition 1 degree paw after peroral administration of 2 mg/kg of dose; conditions: po, read-out: Inhibition
[6] = organism: Rattus norvegicus; experiment: Antiinflammatory activity on the development of collagen II arthritis in rats, measured based on animals positive for arthritis by the presence of bone lesions; assay type: functional; in short: as §2
[7] = test system: Rattus norvegicus; experiment: Compound was tested in vivo for antiinflammatory activity against chronic adjuvant arthritic rat by prophylactic inhibition 2 degree paw after peroral administration of 2 mg/kg of dose; conditions: po, read-out: Inhibition
[8] = test system: Rattus norvegicus; experiment: Compound was tested in vivo for antiinflammatory activity against chronic adjuvant arthritic rat by therapeutic inhibition 2 degree paw after peroral administration of 5 mg/kg of dose; conditions: po, read-out: Inhibition
[9] = test system: Rattus norvegicus; experiment: Compound was tested in vivo for antiinflammatory activity against rats by RPAR(reverse passive Arthus reaction) synovitis method; assay type: functional; in short: as §1
[10] = test system: Rattus norvegicus; experiment: Compound was tested in vivo for antiinflammatory activity against chronic adjuvant arthritic rat by therapeutic inhibition 1 degree paw after peroral administration of 5 mg/kg of dose; conditions: po, read-out: Inhibition
[11] = organism: Rattus norvegicus; experiment: Delayed Type hypersensitivity (DTH) is measured by increase in ear thickness 24 hours after antigen injection into pinna; assay type: functional
[12] = organism: Rattus norvegicus; experiment: Antiinflammatory activity by immune response to collagen II antigen in rats antibody titer was determined by passive hemagglutinination; assay type: functional
In short: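 In rats with bovine type II collagen/incomplete Freund's adjuvant arthritis, the antibody response to collagen II was titred by passive hemagglutination. The delayed-type hypersensitivity component, ear thickness 24 h after intrapinna antigen, was read at day 21.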

[13] = molecular target: T1, Polyunsaturated fatty acid 5-lipoxygenase (Rattus norvegicus) (UniProt P12527); experiment: In vitro inhibitory activity against Lipoxygenase in rat neutrophils at a dose of 50 uM
T1 sequence (whole entry): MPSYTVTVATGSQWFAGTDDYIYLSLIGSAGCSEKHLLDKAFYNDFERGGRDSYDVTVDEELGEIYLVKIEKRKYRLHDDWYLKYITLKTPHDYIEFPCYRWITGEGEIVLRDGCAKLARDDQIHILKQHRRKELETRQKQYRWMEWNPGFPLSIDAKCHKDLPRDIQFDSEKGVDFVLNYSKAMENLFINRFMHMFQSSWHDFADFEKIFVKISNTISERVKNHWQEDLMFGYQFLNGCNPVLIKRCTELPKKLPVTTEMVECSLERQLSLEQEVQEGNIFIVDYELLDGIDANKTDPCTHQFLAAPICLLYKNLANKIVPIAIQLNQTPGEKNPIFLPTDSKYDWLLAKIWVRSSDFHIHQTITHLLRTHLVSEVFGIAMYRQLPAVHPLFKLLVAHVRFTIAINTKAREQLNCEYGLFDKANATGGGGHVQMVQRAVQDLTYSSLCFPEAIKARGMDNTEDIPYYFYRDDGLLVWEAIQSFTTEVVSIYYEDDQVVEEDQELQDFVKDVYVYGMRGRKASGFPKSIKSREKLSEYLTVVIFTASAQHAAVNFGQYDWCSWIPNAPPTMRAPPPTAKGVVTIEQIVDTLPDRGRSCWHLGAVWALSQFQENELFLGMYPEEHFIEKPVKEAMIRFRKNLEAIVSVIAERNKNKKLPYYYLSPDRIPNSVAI
In short: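 Neutrophils come from the 4 h pleural exudate of male Wistar-Lewis rats given iv BSA plus intrapleural rabbit anti-BSA IgG. Cells are washed, red cells lysed with NH4Cl, and resuspended at about 5×10^6 cells/0.1 mL in Tris pH 7.4 with NaCl and 1 mM CaCl2. Cells are preincubated with compound 4 min at room temperature.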

[14] = test system: Rattus norvegicus; experiment: Compound was tested in vivo for antiinflammatory activity against chronic adjuvant arthritic rat by prophylactic inhibition 1 degree paw after peroral administration of 10 mg/kg of dose; assay type: functional; conditions: route oral
In short: (§3)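 Prophylactic adjuvant arthritis: heat-killed Mycobacterium tuberculosis powder in paraffin oil (6 mg/mL), 0.1 mL injected into the left hind paw. Drug given orally 1 h before adjuvant, then for 21 consecutive days; controls received methyl cellulose. Left (1°) and right (2°) hind paw volumes were measured by plethysmograph.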

[15] = test system: Rattus norvegicus; experiment: Compound was tested in vivo for antiinflammatory activity against chronic adjuvant arthritic rat by prophylactic inhibition 2 degree paw after peroral administration of 10 mg/kg of dose; assay type: functional; conditions: route oral; in short: as §3
[16] = test system: Rattus norvegicus; experiment: In vivo antiinflammatory activity against rats by RPAR(reverse passive Arthus reaction) synovitis method; assay type: functional; parameters: concentration or dose not given beside the values; in short: as §1
[17] = molecular target: Cyclooxygenase (Rattus norvegicus) (UniProt P35355+Q63921); experiment: In vitro inhibitory activity against Prostaglandin G/H synthase in rat neutrophils at a dose of 50 uM
[18] = test system: Rattus norvegicus; experiment: compound was tested in vivo for antiinflammatory activity against rats by RPAR(reverse passive Arthus reaction) synovitis method
[19] = test system: Rattus norvegicus; experiment: Compound was tested in vivo for antiinflammatory activity against chronic adjuvant arthritic rat by therapeutic inhibition 2 degree paw after peroral administration of 1 mg/kg of dose; assay type: functional; conditions: route oral
[20] = test system: Rattus norvegicus; experiment: Compound was tested in vivo for antiinflammatory activity against chronic adjuvant arthritic rat by therapeutic inhibition 2 degree paw after peroral administration of 3 mg/kg of dose; conditions: po, read-out: Inhibition
[21] = test system: Rattus norvegicus; experiment: Compound was tested in vivo for antiinflammatory activity against chronic adjuvant arthritic rat by therapeutic inhibition 2 degree paw after peroral administration of 0.3 mg/kg of dose; conditions: po, read-out: Inhibition
[22] = test system: Rattus norvegicus; experiment: Compound was tested in vivo for antiinflammatory activity against chronic adjuvant arthritic rat by prophylactic inhibition 2 degree paw after peroral administration of 1 mg/kg of dose; conditions: po, read-out: Inhibition
[23] = organism: Rattus norvegicus; experiment: animal or person; conditions: po, read-out: Inhibition

Structure (SMILES): CCCc1c(O)n(C(C)c2ccccc2)c2nc3c(c(=O)n(C)c(=O)n3C)n2c1=O (stereo unspecified)
inhibition in vivo at 50 mg/kg [1]: 0%

Structure (SMILES): CN1C(C(=O)Nc2ccccn2)=C(O)c2ccccc2S1(=O)=O [PIROXICAM]
Inhibition [2]: 0%
Positive [3]: 73.3%
Inhibition [4]: 0%
inhibition in vivo at 2 mg/kg [5]: 66%
Positive [6]: 60%
inhibition in vivo at 2 mg/kg [7]: 84%
inhibition in vivo at 5 mg/kg [8]: 80%
ED50 [9]: 3.5 mg/kg
inhibition in vivo at 5 mg/kg [10]: 68%
DTH [11]: 0.0526 mm
Antibody titer [12]: 12.2

Structure (SMILES): Cc1c(O)n(Cc2ccccc2F)c2nc3c(c(=O)n(C)c(=O)n3C)n2c1=O
inhibition in vivo at 50 mg/kg [1]: 0%

inhibition [13]: 16% and 20%
inhibition [17]: 16%
Structure (SMILES): C=CCc1c(O)n(Cc2ccccc2)c2nc3c(c(=O)n(C)c(=O)n3C)n2c1=O
inhibition in vivo at 10 mg/kg [14]: 16%
inhibition in vivo at 10 mg/kg [15]: 16%
Inhibition [16]: 29%

Structure (SMILES): COc1ccc2cc([C@H](C)C(=O)O)ccc2c1 [NAPROXEN]
ED50 [18]: 24.4 mg/kg
inhibition in vivo at 1 mg/kg [19]: 50%
inhibition in vivo at 3 mg/kg [20]: 70%
inhibition in vivo at 0.3 mg/kg [21]: 27%
inhibition in vivo at 1 mg/kg [22]: 14%
inhibition in vivo at 5 mg/kg [8]: 44%
inhibition in vivo at 25 mg/kg [23]: 58%

Structure (SMILES): Cc1c(O)n(Cc2cccc(F)c2)c2nc3c(c(=O)n(C)c(=O)n3C)n2c1=O
inhibition in vivo at 50 mg/kg [1]: 0%
